# Test results published in ChEMBL document CHEMBL1128222, “Novel inhibitors for multidrug resistance: 1,3,5-triazacycloheptanes” (J Med Chem, 1995).
# Legend:
# P388/S [1] = assay: Evaluation of inhibitory activity against drug sensitive P388 cells (P388/S) cells; assay type: functional, cell-based, Mus musculus
# Method in brief: (§1)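 P388/S and P388/ADR murine leukemia cells are maintained by weekly intraperitoneal passage in female CDF1 mice. For the assay they are seeded at 10^5 cells/mL in RPMI-1640 with 10% FCS, 20 μM β-mercaptoethanol and 100 μg/mL kanamycin. Vinblastine is given with or without modulator (0–5.0 μM; DMSO final 0.25%) for 48 h. Growth is read by MTT and vinblastine IC50 is reported.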
# P388/ADR [2] = assay: Evaluation of inhibitory activity against multidrug resistant P388 cells (P388/ADR) cells; assay type: functional, cell-based, Mus musculus; conditions: p388/adr; method in brief: as §1
# P388/ADR [3] = assay: In vitro for the inhibitory activity against multidrug resistant P388 cells (P388/ADR) cells at a concentration of 0 uM; assay type: functional, cell-based; conditions: Mus musculus; method in brief: as §1
# Mus musculus [4] = assay: Evaluation of Survival of mice upon intraperitoneal injection of VBL and/or oral administration on days 1-4 and 6-8 at a concentration of 20 mg/kg; assay type: functional
# Method in brief: (§2)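 Female CD2F1 mice, 5 per group, were inoculated i.p. with 1.0 × 10^6 P388/ADR cells on day 0. VBL was given by i.p. injection and/or the test agent orally on days 1-4 and 6-8. Read-out was survival days (average ± SD) and ILS (%) against the untreated group, with P < 0.05 by Student's t-test or a two-sample test with Welch's correction.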
# P388/ADR [5] = assay: In vitro for the inhibitory activity against multidrug resistant P388 cells (P388/ADR) cells at a concentration of 1.0 uM; assay type: functional, cell-based; conditions: Mus musculus; method in brief: as §1
# P388/S [6] = assay: In vitro evaluation for the inhibitory activity against drug sensitive P388 cells (P388/S) cells at a concentration of 5.0 uM; assay type: functional, cell-based; conditions: Mus musculus; method in brief: as §1
# P388/ADR [7] = assay: Relative increase in inhibitory activity against multidrug resistant P388 cells (P388/ADR) cells at a concentration of 5.0 uM in presence of vinblastine; assay type: functional, Mus musculus
# Method in brief: (§3)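 Same 48 h MTT growth assay in P388/S or P388/ADR cells at 10^5 cells/mL. Vinblastine IC50 is found alone and with modulator at 1.0, 2.5 or 5.0 μM. The value is the relative increase in vinblastine growth-inhibitory effect, taken as the fold change in IC50 from the combined treatment.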
# P388/S [8] = assay: Relative increase in inhibitory activity against drug sensitive P388 cells (P388/S) cells at a concentration of 1.0 uM in presence of vinblastine; assay type: functional, Mus musculus; method in brief: as §3
# P388/ADR [9] = assay: In vitro for the inhibitory activity against multidrug resistant P388 cells (P388/ADR) cells at a concentration of 5 uM; assay type: functional, cell-based; conditions: Mus musculus; method in brief: as §1
# P388/ADR [10] = assay: Relative increase in inhibitory activity against multidrug resistant P388 cells (P388/ADR) cells at a concentration of 1.0 uM in presence of vinblastine; assay type: functional, Mus musculus; method in brief: as §3
# P388/S [11] = assay: Inhibitory activity against drug sensitive P388 cells (P388/S) cells in presence of adriamycin; assay type: functional, cell-based; conditions: Mus musculus
# Method in brief: (§4)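 P388/S or P388/ADR cells at 10^5 cells/mL in RPMI-1640/10% FCS medium. They receive graded adriamycin, mitomycin C or cisplatin, alone or together with 2.5 μM modulator, for 48 h (DMSO final 0.25%). Growth is read by MTT and the antitumor-drug IC50 is reported.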
# P388/ADR [12] = assay: Inhibitory activity against multidrug resistant P388 cells (P388/ADR) cells at a concentration of 2.5 uM in presence of adriamycin; conditions: Mus musculus
# P388/ADR [13] = assay: In vitro for the inhibitory activity against multidrug resistant P388 cells (P388/ADR) cells at a concentration of 2.5 uM; assay type: functional, cell-based; conditions: Mus musculus; method in brief: as §1
# P388/S [14] = assay: In vitro evaluation for the inhibitory activity against drug sensitive P388 cells (P388/S) cells at a concentration of 0 uM; assay type: functional, cell-based; conditions: Mus musculus; method in brief: as §1
# P388/S [15] = assay: In vitro evaluation for the inhibitory activity against drug sensitive P388 cells (P388/S) cells at a concentration of 2.5 uM; assay type: functional, cell-based; conditions: Mus musculus; method in brief: as §1
# P388/ADR [16] = assay: Inhibitory activity against multidrug resistant P388 cells (P388/ADR) cells at a concentration of 2.5 uM in presence of mitomycin C; conditions: Mus musculus
# P388/S [17] = assay: In vitro evaluation for the inhibitory activity against drug sensitive P388 cells (P388/S) cells at a concentration of 1.0 uM; assay type: functional, cell-based; conditions: Mus musculus; method in brief: as §1
# P388/S [18] = assay: Inhibitory activity against drug sensitive P388 cells (P388/S) cells in presence of mitomycin C; assay type: functional, cell-based; conditions: Mus musculus; method in brief: as §4
# P388/S [19] = assay: Relative increase in inhibitory activity against drug sensitive P388 cells (P388/S) cells at a concentration of 2.5 uM in presence of vinblastine; assay type: functional, Mus musculus; method in brief: as §3
# P388/S [20] = assay: Relative increase in inhibitory activity against drug sensitive P388 cells (P388/S) cells at a concentration of 5.0 uM in presence of vinblastine; assay type: functional, Mus musculus; method in brief: as §3
# P388/S [21] = assay: Inhibitory activity against drug sensitive P388 cells (P388/S) cells in presence of cisplatin; assay type: functional, cell-based; conditions: Mus musculus; method in brief: as §4
# Mus musculus [22] = assay: Evaluation of Survival of mice upon intraperitoneal injection of VBL and/or oral administration on days 1-4 and 6-8 at a concentration of 10 mg/kg; assay type: functional; method in brief: as §2
# Mus musculus [23] = assay: Evaluation of ILS percentage of mice upon intraperitoneal injection of VBL / oral administration on days 1-4 and 6-8 at a concentration of 40 mg/kg; assay type: functional; method in brief: as §2
# Mus musculus [24] = assay: Evaluation of ILS percentage of mice upon intraperitoneal injection of VBL and/or oral administration on days 1-4 and 6-8 at a concentration of 10 mg/kg; assay type: functional; method in brief: as §2
# P388/ADR [25] = assay: Relative increase in inhibitory activity against multidrug resistant P388 cells (P388/ADR) cells at a concentration of 2.5 uM in presence of vinblastine; assay type: functional, Mus musculus; method in brief: as §3
# P388/ADR [26] = assay: Inhibitory activity against multidrug resistant P388 cells (P388/ADR) cells at a concentration of 2.5 uM in presence of cisplatin; conditions: Mus musculus
# Mus musculus [27] = assay: Evaluation of ILS percentage of mice upon intraperitoneal injection of VBL / oral administration on days 1-4 and 6-8 at a concentration of 20 mg/kg; assay type: functional; method in brief: as §2
# Mus musculus [28] = assay: Evaluation of Survival of mice intraperitoneal injection of VBL and/or oral administration on days 1-4 and 6-8 at a concentration of 40 mg/kg in mice; assay type: functional; method in brief: as §2
# P388/ADR [29] = assay: Evaluation of inhibitory activity and cisplatin against multidrug resistant P388 cells (P388/ADR) cells; assay type: functional, cell-based, Mus musculus; method in brief: as §4
# P388/S [30] = assay: Evaluation of inhibitory activity and cisplatin against drug sensitive P388 cells (P388/S) cells; assay type: functional, cell-based, Mus musculus; conditions: p388/s; method in brief: as §4
compound,measurement,setting,value
CISPLATIN,IC50,P388/S [1],48 nM
same,IC50,P388/ADR [2],61 nM
CC[C@]1(O)C[C@H]2CN(CCc3c([nH]c4ccccc34)[C@@](C(=O)OC)(c3cc4c(cc3OC)N(C)[C@H]3[C@@](O)(C(=O)OC)[C@H](OC(C)=O)[C@]5(CC)C=CCN6CC[C@]43[C@@H]65)C2)C1.CSC1=NC(=O)N(Cc2ccc(Cl)cc2)CCN1Cc1ccc(Cl)cc1,IC50,P388/ADR [3],70 nM
same,Survival days,Mus musculus [4],13.2
same,IC50,P388/ADR [5],23 nM
same,IC50,P388/S [6],0.4 nM
same,Relative activity,P388/ADR [7],23
same,Relative activity,P388/S [8],1.9
same,IC50,P388/ADR [9],2.2 nM
same,Relative activity,P388/ADR [10],3.2
same,IC50,P388/S [11],13 nM
same,IC50,P388/ADR [12],90 nM
same,IC50,P388/ADR [13],6.2 nM
same,IC50,P388/S [14],1.7 nM
same,IC50,P388/S [15],0.7 nM
same,IC50,P388/ADR [16],264 nM
same,IC50,P388/S [17],0.9 nM
same,IC50,P388/S [18],44 nM
same,Relative activity,P388/S [19],2.4
same,Relative activity,P388/S [20],4.3
same,IC50,P388/S [21],72 nM
same,Survival days,Mus musculus [22],11.6
same,ILS at 40 mg/kg,Mus musculus [23],45.8%
same,ILS at 10 mg/kg,Mus musculus [24],20.8%
same,Relative activity,P388/ADR [25],11
same,IC50,P388/ADR [26],51 nM
same,ILS at 20 mg/kg,Mus musculus [27],37.5%
same,Survival days,Mus musculus [28],14
"1,5-Bis-(4-chloro-benzyl)-4-methylsulfanyl-1,5,6,7-tetrahydro-[1,3,5]triazepin-2-one; compound with cisplatin",IC50,P388/ADR [29],51 nM
same,IC50,P388/S [30],72 nM
